Reference: ChEMBL document CHEMBL1138144 (J Med Chem, 2006)

Legend:
[1] = molecular target: T1, Sodium-dependent noradrenaline transporter (Homo sapiens, UniProt P23975); test: Displacement of [125I]RTI-55 from human NET expressed in HEK293 cells; type: cell-based
[2] = molecular target: T2, 5-hydroxytryptamine receptor 2C (Homo sapiens, UniProt P28335); test: Inhibitory activity against 5HT1C
T2 sequence (P28335 whole entry): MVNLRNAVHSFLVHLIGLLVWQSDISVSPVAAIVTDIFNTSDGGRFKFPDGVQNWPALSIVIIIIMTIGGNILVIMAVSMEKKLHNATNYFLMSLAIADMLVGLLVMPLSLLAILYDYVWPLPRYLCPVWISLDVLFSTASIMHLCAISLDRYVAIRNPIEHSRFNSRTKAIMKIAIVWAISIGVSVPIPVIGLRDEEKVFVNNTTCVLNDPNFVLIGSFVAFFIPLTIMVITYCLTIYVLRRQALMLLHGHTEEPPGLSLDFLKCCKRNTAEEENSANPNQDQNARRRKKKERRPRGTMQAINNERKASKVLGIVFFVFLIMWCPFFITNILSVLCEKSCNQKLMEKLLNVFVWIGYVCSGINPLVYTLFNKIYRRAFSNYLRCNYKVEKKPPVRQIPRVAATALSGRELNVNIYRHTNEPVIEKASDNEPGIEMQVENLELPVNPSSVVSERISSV

[3] = molecular target: T1, Sodium-dependent noradrenaline transporter; test: Inhibition of [3H] norepinephrine uptake into human NET expressed in HEK293 cells; type: functional, cell-based
D(1A) dopamine receptor = D(1A) dopamine receptor (Homo sapiens, UniProt P21728); test: Inhibitory activity against dopamine D1
[4] = molecular target: T3, Sodium-dependent serotonin transporter (Homo sapiens, UniProt P31645); test: Inhibition of [3H] serotonin uptake into human SERT expressed in HEK293 cells; type: functional, cell-based
In short: (§1)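 Confluent HEK293 cells expressing hDAT or hSERT, scraped into Krebs-HEPES. Preincubated 10 min at 25°C with compound (0.1% DMSO final). Uptake started with [3H]dopamine or [3H]serotonin (20 nM final) and stopped after 10 min by filtration on PEI-soaked GF/C filters. Non-specific uptake: 5 µM mazindol (DAT) or 5 µM imipramine (SERT). IC50 from triplicate 6-concentration curves, 2–3 independent determinations.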

[5] = molecular target: T4, 5-hydroxytryptamine receptor 1A (Homo sapiens, UniProt P08908); test: Inhibitory activity against 5HT1A
T4 sequence (P08908 whole entry): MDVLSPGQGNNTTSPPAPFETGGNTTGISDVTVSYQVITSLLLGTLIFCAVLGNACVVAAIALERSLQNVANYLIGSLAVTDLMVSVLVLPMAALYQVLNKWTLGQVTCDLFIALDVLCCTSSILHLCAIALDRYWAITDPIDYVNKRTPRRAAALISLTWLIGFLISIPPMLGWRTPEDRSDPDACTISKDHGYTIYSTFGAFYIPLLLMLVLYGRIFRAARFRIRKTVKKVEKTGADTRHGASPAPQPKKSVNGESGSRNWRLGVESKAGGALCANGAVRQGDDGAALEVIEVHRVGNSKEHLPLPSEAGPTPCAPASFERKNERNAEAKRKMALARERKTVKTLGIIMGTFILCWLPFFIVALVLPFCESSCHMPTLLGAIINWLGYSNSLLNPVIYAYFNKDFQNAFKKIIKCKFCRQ

D(3) dopamine receptor = D(3) dopamine receptor (Homo sapiens, UniProt P35462); test: Inhibitory activity against dopamine D3
[6] = molecular target: T5, Sodium-dependent dopamine transporter (Homo sapiens, UniProt Q01959); test: Inhibition of [3H] dopamine uptake into human DAT expressed in HEK293 cells; type: functional, cell-based; in short: as §1
[7] = molecular target: 5-hydroxytryptamine receptor 1B (Homo sapiens, UniProt P28222); test: Inhibitory activity against 5HT1B
D(2) dopamine receptor = D(2) dopamine receptor (Homo sapiens, UniProt P14416); test: Inhibitory activity against dopamine D2
[8] = molecular target: T3, Sodium-dependent serotonin transporter; test: Displacement of [125I]RTI-55 from human SERT expressed in HEK293 cells; type: cell-based
In short: (§2)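 Membranes from HEK293 cells expressing hDAT or hSERT, grown to 80% confluence, lysed in 2 mM HEPES/1 mM EDTA, spun and resuspended in 0.32 M sucrose. About 10–15 µg protein preincubated 10 min with compound in Krebs-HEPES pH 7.4 (0.1% DMSO final). Filtered on GF/C. Non-specific binding: 5 µM mazindol (DAT) or 5 µM imipramine (SERT). Duplicates, 2–3 experiments, IC50 converted to Ki by Cheng-Prusoff.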

[9] = molecular target: T5, Sodium-dependent dopamine transporter; test: Displacement of [125I]RTI-55 from human DAT expressed in HEK293 cells; type: cell-based; in short: as §2

T3 sequence (P31645 whole entry): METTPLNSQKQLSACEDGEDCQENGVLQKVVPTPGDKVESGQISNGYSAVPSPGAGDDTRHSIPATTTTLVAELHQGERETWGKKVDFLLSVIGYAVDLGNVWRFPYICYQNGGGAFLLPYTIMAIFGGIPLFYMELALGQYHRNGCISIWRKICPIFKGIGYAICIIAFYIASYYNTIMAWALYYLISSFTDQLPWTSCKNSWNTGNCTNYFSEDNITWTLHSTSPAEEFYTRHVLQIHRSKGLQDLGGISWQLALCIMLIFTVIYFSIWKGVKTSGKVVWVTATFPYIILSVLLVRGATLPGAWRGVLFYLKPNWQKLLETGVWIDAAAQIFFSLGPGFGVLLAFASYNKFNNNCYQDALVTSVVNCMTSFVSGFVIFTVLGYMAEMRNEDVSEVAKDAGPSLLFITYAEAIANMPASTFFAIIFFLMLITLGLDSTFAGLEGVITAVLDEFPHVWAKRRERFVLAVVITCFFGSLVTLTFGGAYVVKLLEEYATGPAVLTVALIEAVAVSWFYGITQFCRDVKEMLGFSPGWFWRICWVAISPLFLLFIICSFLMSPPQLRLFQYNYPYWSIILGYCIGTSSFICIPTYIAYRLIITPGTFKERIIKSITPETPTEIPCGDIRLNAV
Chain of D(2) dopamine receptor (P14416 whole entry): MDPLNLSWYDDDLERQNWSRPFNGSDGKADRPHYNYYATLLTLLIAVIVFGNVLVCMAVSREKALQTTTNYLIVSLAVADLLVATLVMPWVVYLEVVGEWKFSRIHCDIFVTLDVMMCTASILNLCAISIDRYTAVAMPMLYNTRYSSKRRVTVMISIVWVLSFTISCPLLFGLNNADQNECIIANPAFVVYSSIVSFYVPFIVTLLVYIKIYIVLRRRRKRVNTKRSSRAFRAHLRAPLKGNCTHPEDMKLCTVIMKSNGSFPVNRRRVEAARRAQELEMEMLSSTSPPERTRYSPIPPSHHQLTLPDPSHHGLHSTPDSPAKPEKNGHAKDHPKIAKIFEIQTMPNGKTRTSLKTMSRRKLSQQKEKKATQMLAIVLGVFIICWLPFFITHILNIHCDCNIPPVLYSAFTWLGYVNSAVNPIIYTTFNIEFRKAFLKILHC
T5 sequence (Q01959 whole entry): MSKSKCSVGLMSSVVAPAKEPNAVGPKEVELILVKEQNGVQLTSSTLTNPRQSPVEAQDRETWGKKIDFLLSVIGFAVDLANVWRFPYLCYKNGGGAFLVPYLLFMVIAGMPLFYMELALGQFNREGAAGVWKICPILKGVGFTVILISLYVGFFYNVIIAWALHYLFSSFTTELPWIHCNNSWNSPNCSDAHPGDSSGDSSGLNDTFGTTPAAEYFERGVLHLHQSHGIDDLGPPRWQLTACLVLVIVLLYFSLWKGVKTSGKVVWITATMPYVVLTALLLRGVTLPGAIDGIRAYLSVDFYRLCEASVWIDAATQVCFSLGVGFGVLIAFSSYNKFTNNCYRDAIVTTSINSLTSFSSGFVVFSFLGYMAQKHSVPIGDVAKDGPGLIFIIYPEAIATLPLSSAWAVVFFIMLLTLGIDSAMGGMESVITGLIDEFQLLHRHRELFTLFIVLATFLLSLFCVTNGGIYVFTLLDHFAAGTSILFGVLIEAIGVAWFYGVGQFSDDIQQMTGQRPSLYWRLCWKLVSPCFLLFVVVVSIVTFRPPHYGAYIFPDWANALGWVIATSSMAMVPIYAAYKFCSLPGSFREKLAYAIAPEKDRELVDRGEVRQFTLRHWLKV
T1 sequence (P23975 whole entry): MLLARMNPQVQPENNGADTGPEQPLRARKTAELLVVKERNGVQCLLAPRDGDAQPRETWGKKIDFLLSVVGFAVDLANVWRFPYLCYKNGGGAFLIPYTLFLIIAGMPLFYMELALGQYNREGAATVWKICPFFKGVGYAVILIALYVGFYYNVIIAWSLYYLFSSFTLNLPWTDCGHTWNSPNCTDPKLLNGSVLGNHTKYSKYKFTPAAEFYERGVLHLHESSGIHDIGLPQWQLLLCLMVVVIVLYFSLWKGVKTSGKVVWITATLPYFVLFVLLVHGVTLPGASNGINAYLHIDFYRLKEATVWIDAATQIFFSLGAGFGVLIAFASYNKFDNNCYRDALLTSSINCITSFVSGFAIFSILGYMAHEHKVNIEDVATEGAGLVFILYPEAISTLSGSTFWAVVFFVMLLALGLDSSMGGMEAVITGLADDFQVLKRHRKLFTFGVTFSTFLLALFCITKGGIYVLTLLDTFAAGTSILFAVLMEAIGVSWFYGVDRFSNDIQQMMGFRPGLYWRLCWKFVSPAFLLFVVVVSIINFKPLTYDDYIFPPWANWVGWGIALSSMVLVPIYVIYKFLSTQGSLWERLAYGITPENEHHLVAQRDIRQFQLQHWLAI
Chain of D(1A) dopamine receptor (P21728 whole entry): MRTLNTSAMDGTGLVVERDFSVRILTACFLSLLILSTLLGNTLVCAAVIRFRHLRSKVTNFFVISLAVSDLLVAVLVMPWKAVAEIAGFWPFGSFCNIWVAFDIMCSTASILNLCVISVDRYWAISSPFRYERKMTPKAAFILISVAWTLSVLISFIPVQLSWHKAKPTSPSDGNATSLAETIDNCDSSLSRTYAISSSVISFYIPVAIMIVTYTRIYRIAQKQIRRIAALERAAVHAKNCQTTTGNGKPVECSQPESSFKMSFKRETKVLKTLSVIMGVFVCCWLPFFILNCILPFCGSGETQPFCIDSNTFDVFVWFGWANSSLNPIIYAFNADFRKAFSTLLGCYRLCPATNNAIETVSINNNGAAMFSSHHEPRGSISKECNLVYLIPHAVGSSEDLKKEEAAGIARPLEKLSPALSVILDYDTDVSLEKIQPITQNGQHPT
Chain of 5-hydroxytryptamine receptor 1B (P28222 whole entry): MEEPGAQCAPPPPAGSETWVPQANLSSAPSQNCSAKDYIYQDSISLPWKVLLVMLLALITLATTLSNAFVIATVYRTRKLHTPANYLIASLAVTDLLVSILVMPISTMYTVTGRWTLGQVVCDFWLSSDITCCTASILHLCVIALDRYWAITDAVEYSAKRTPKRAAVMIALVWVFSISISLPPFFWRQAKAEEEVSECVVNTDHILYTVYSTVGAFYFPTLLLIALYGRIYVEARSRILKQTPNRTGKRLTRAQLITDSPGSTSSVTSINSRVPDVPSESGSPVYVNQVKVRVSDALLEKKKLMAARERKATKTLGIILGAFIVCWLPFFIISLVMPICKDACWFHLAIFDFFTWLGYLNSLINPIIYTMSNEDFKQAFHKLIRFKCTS
Chain of D(3) dopamine receptor (P35462 whole entry): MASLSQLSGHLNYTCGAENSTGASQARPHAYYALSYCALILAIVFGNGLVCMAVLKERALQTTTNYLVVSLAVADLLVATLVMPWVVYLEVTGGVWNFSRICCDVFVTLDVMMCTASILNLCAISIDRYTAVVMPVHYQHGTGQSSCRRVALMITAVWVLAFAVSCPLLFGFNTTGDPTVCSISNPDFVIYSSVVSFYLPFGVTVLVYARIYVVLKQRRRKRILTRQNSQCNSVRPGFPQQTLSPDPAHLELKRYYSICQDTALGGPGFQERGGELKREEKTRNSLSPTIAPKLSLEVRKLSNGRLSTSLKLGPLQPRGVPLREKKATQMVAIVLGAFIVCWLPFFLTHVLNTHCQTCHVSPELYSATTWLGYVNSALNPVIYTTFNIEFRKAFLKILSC

Row | Compound | Ki [1] [nM] | IC50 [2] [µM] | IC50 [3] [nM] | IC50 (D(1A) dopamine receptor) [µM] | IC50 [4] [nM] | IC50 [5] [µM] | IC50 (D(3) dopamine receptor) [µM] | IC50 [6] [nM] | IC50 [7] [µM] | IC50 (D(2) dopamine receptor) [µM] | Ki [8] [nM] | Ki [9] [nM]
1 | CCCC(C(=O)c1ccc(Br)cc1)N1CCCC1 (stereo unspecified) | 386 | > 10 | 83 | > 10 | 1050 | > 10 | > 10 | 39.5 | > 10 | > 10 | 830 | 51
2 | CCC[C@@H](C(=O)c1ccc(C)cc1)N1CCCC1 | 109 | > 10 | 11.3 | > 10 | 1070 | > 10 | > 10 | 16.3 | > 10 | > 10 | 2220 | 18.1
3 | CCCC(C(=O)c1ccc(OC)cc1)N1CCCC1 (stereo unspecified) | 2600 | > 10 | 235 | > 10 | 2430 | > 10 | > 10 | 283 | > 10 | > 10 | 4080 | 329
